In series [1] the test system is Mycobacterium tuberculosis. Put plainly: Antitubercular activity against Mycobacterium tuberculosis H37Rv ATCC 27294 assessed as growth inhibition after 28 days by agar dilution method. Format: functional. The note with it: H37Rv ATCC 27294, 672 h. The method in brief: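 Agar dilution in Middlebrook 7H11 with 10 % OADC, duplicate plates; compounds dissolved in DMSO and diluted twofold to give ten serial dilutions. Inoculum grown on 7H11/OADC slants, adjusted to 1 mg/mL wet weight in 0.05 % Tween 80 saline, diluted 10−2 (~10^7 cfu/mL); 5 μL spotted. Incubated at 37 °C, read at 28 days; MIC = lowest concentration completely inhibiting growth.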
For orientation: Agar dilution tests growth on a series of plates holding different concentrations.

A further series concerns C6. Put plainly: Cytotoxicity against rat C6 cells assessed as cell viability at 0.0000001 to 1 mM after 16 hrs by MTT assay. In kind it is functional. The method in brief: (§1)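 Cells seeded and incubated overnight at 37 °C in a CO2 incubator, then exposed to 1 mM, 100 μM, 100 nM and 100 pM (final) for 16 h at 37 °C, 5 % CO2. Medium removed, MTT (1 mg/mL in medium) added for 5 h, formazan dissolved in DMSO, absorbance read at 570 nm. Viability relative to 0.1 % DMSO solvent control (100 %). Triplicates, means.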
(In general: Tetrazolium assays rely on reduction of a dye to a coloured formazan, in cell work by metabolically active cells.)

The next series relates to SUP-T1. Put plainly: Cytotoxicity against human SupT1 cells assessed as cell viability at 0.0000001 to 1 mM after 16 hrs by MTT assay. Format: functional. The method in brief: as §1
The test system of another series is CHO. Put plainly: Cytotoxicity against CHO cells assessed as cell viability at 0.0000001 to 1 mM after 16 hrs by MTT assay. Format: cell-based, Cricetulus griseus. The note with it: chinese hamster. The method in brief: as §1
The next series relates to COLO 205. The series can be described thus: Cytotoxicity against human COLO205 cells assessed as cell viability at 0.0000001 to 1 mM after 16 hrs by MTT assay. Format: functional, cell-based. The method in brief: as §1

For 16 molecules, MIC and Activity results are on record in ChEMBL document CHEMBL2429831, “Synthesis, antitubercular and anticancer activity of new Baylis-Hillman adduct-derived N-cinnamyl-substituted isatin derivatives” (Med Chem Res, 2013).

Values after ≈ are worked out from the molar mass of the structure shown. Active and inactive are the calls of the source. The calls are words filed in the database; no cut-off is given here.

The MIC is the lowest concentration that inhibits growth of the organism. Regarding `COC(=O)/C(=C/c1ccc([N+](=O)[O-])cc1)CN1C(=O)C(=O)c2cc(Br)ccc21`, the MIC in series [1] was 1.56 µg/mL (≈ 3.5 µM). Moreover, the Activity in the series on C6 is on record as under 20%; in the series on SUP-T1, under 20%; in the series on CHO, “Non-toxic”. Besides, the result in the series on COLO 205 was Active.
Consider `COC(=O)/C(=C/c1ccc(Br)cc1)CN1C(=O)C(=O)c2ccccc21`, for which, in series [1], the MIC came out at 25 µg/mL (≈ 62.5 µM). Also, the result in the series on C6, with SUP-T1 and in the series with COLO 205 was Active. In the series on CHO, the Activity result is reported as “Toxic”.
Turning to `NC(=O)c1cnccn1` [PYRAZINAMIDE], in series [1], the MIC came out at 50.8 µg/mL (≈ 412 µM).
For `COC(=O)/C(=C/c1ccc(Br)cc1)CN1C(=O)C(=O)c2cc(F)ccc21`, in series [1], the minimum inhibitory concentration (MIC) was 6.25 µg/mL (≈ 14.9 µM). The result with C6, with SUP-T1 and with COLO 205 was Active. Further, in the series on CHO, the Activity entry is “Toxic”.
On to `COC(=O)/C(=C/c1ccc([N+](=O)[O-])cc1)CN1C(=O)C(=O)c2ccccc21`, for which the MIC in series [1] came to 6.25 µg/mL (≈ 17.1 µM). In addition, the outcome in the series on C6, in the series with SUP-T1 and in the series on COLO 205 was Active. Moreover, the Activity result in the series with CHO is recorded as “Toxic”.
Regarding `CC[C@@H](CO)NCCN[C@@H](CC)CO` [ETHAMBUTOL], in series [1], the MIC is 7.64 µg/mL (≈ 37.4 µM).
For the molecule `COC(=O)/C(=C/c1ccccc1)CN1C(=O)C(=O)c2cc(F)ccc21`, the MIC in series [1] was 12.5 µg/mL (≈ 36.8 µM). For the same molecule, the outcome in the series on C6, with SUP-T1 and in the series with COLO 205 was Active. Moreover, the Activity entry in the series on CHO is “Toxic”.
On to `COC(=O)/C(=C/c1ccccc1)CN1C(=O)C(=O)c2cc(Cl)ccc21`, for which, in series [1], the MIC stood at 12.5 µg/mL (≈ 35.1 µM). The result in the series with C6, with SUP-T1 and in the series on COLO 205 was Active. The Activity entry in the series on CHO was “Toxic”.
`COC(=O)/C(=C/c1ccccc1)CN1C(=O)C(=O)c2ccccc21`: the MIC in series [1] was 25 µg/mL (≈ 77.8 µM). In addition, the outcome in the series with C6, in the series with SUP-T1 and with COLO 205 was Active. Further, in the series with CHO, the Activity entry is recorded as “Toxic”.
For the molecule `CO[C@H]1/C=C/O[C@@]2(C)Oc3c(C)c(O)c4c(O)c(c(/C=N/N5CCN(C)CC5)c(O)c4c3C2=O)NC(=O)/C(C)=C\C=C\[C@H](C)[C@H](O)[C@@H](C)[C@@H](O)[C@@H](C)[C@H](OC(C)=O)[C@@H]1C` [RIFAMPIN], the MIC in series [1] is 0.1 µg/mL (≈ 0.122 µM).
For `COC(=O)/C(=C/c1ccccc1)CN1C(=O)C(=O)c2cc(Br)ccc21`, in series [1], the MIC was determined as 12.5 µg/mL (≈ 31.2 µM). Moreover, the result in the series on C6, in the series on SUP-T1 and with COLO 205 was Active. Moreover, the Activity entry with CHO is recorded as “Toxic”.
On to `COC(=O)/C(=C/c1ccc(Br)cc1)CN1C(=O)C(=O)c2cc(Cl)ccc21`, for which the minimum inhibitory concentration (MIC) in series [1] was determined as 6.25 µg/mL (≈ 14.4 µM). For the same molecule, the result in the series with C6, with SUP-T1 and in the series on COLO 205 was Active. Further, the Activity result in the series with CHO is given as “Toxic”.
Turning to `NNC(=O)c1ccncc1` [ISONIAZID], the MIC in series [1] came to 0.36 µg/mL (≈ 2.63 µM).
In the case of `COC(=O)/C(=C/c1ccc([N+](=O)[O-])cc1)CN1C(=O)C(=O)c2cc(Cl)ccc21`, the MIC in series [1] came to 1.56 µg/mL (≈ 3.89 µM). The outcome in the series with C6, with SUP-T1 and with COLO 205 was Active. Besides, the Activity result in the series on CHO was “Toxic”.
`COC(=O)/C(=C/c1ccc([N+](=O)[O-])cc1)CN1C(=O)C(=O)c2cc(F)ccc21`: in series [1], the MIC is 1.56 µg/mL (≈ 4.06 µM). Further, the outcome with C6, in the series with SUP-T1 and in the series with COLO 205 was Active. Also, the Activity entry in the series with CHO is recorded as “Toxic”.
For `COC(=O)/C(=C/c1ccc(Br)cc1)CN1C(=O)C(=O)c2cc(Br)ccc21`, the MIC in series [1] is 12.5 µg/mL (≈ 26.1 µM). Further, the outcome in the series with C6, with SUP-T1 and with COLO 205 was Active. Also, the Activity entry with CHO was “Toxic”.
